# Results published in ChEMBL document CHEMBL3272327, “Hypocholesterolemic activity of 1,3-bis(substituted phenoxy)-2-propanones” (J Med Chem, 1976).
# Legend:
# [1] = tested on: Rattus norvegicus; test: Effect on testes weight in rat at 5 mg/kg/day administered for 16 days measured 24 hrs after last drug dosage relative to total body weight (reference value: 1.08 +/- 0.08%); format: ADME, organism-based, Testis; settings: in vivo
# [2] = tested on: Rattus norvegicus; test: Effect on food intake in rat at 10 mg/kg/day measured during second week (reference value: 23.4 +/- 1.8 gms); format: ADME, organism-based; settings: in vivo
# Procedure, shortened: (§1)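 Male rats dosed orally at 1, 5, 10 or 50 mg/kg/day in 1% CMC. Average food intake in grams per rat per week measured over a 2-week period, first and second weeks reported separately. N = 8, Student's t test against the 1% CMC control.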
# [3] = tested on: Rattus norvegicus; test: Effect on RNA content in rat liver at 10 mg/kg/day administered for 16 days (reference value: 100 +/- 8%); format: ADME, organism-based; settings: in vivo, 384 h
# [4] = tested on: Rattus norvegicus; test: Effect on vas deferens and epididymis weight in rat at 5 mg/kg/day administered for 16 days measured 24 hrs after last drug dosage relative to total body weight (reference value: 0.22 +/- 0.04%); format: ADME, organism-based; settings: in vivo
# [5] = tested on: Rattus norvegicus; test: Effect on brain weight in rat at 1 mg/kg/day administered for 16 days measured 24 hrs after last drug dosage relative to total body weight (reference value: 0.67 +/- 0.05%); format: ADME, organism-based; settings: in vivo
# [6] = tested on: Rattus norvegicus; test: Effect on body weight in rat at 50 mg/kg/day administered for 16 days measured on day 16 (reference value: 233 +/- 16 gms); format: ADME, organism-based; settings: in vivo, 384 h
# Procedure, shortened: (§2)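 Male Sprague-Dawley rats with chow and water ad libitum. Compound suspended in 1% CMC-water and given orally by intubation needle at 11:00 a.m., 1, 5, 10 or 50 mg/kg/day, for 16 days. Body weight (g) recorded on days 0, 7 and 16. N = 8.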
# [7] = tested on: Rattus norvegicus; test: Effect on vesicular gland weight in rat at 10 mg/kg/day administered for 16 days measured 24 hrs after last drug dosage relative to total body weight (reference value: 0.10 to 0.11%); format: ADME, organism-based; settings: in vivo
# [8] = tested on: Rattus norvegicus; test: Hypocholesterolemic activity in [14C]palmitic acid-treated rat assessed as decrease in 14C fatty acid incorporation into phospholipid fraction in liver at 10 mg/kg/day administered for 1 week by scintillation counting analysis; format: functional; design: scale not given: the % may be the effect or the level left
# [9] = tested on: Rattus norvegicus; test: Hypocholesterolemic activity in Sprague-Dawley rat assessed as serum cholesterol level at 5 mg/kg/day, po administered via intubation measured on day 4 by Liebermann-Burchard reaction (reference value: 100 +/- 7%); format: functional
# [10] = tested on: Rattus norvegicus; test: Effect on testes weight in rat at 10 mg/kg/day administered for 16 days measured 24 hrs after last drug dosage relative to total body weight (reference value: 1.08 to 1.10%); format: ADME, organism-based, Testis; settings: in vivo
# [11] = tested on: Rattus norvegicus; test: Effect on vesicular gland weight in rat at 50 mg/kg/day administered for 16 days measured 24 hrs after last drug dosage relative to total body weight (reference value: 0.10 +/- 0.04%); format: ADME, organism-based; settings: in vivo
# [12] = tested on: Rattus norvegicus; test: Effect on food intake in rat at 1 mg/kg/day measured during second week (reference value: 23.4 +/- 1.8 gms); format: ADME, organism-based; settings: in vivo; procedure, shortened: as §1
# [13] = tested on: Rattus norvegicus; test: Hypocholesterolemic activity in rat assessed as [14C]palmitic acid recovery at 10 mg/kg/day administered for 1 week measured after 22 hrs on day 7 by scintillation counting analysis (reference value: 98%); format: functional
# Procedure, shortened: (§3)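 Male Sprague-Dawley rats on lab chow dosed orally once daily for 1 week at 10 mg/kg/day, suspended in 1% CMC, or given vehicle alone. On day 7, 5 μCi [1-14C]palmitic acid given orally. Killed after 22 hr; organs made into 10% water homogenates. Aliquots of 0.1 cc of homogenate, urine, blood or feces were digested and scintillation counted. Output is % of dose per tissue, N = 6.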
# [14] = tested on: Rattus norvegicus; test: Hypocholesterolemic activity in rat assessed as [14C]palmitic acid level in vas deferens at 10 mg/kg/day administered for 1 week measured after 22 hrs on day 7 by scintillation counting analysis (reference value: 0.23 +/- 0.05%); format: functional; procedure, shortened: as §3
# [15] = tested on: Rattus norvegicus; test: Hypocholesterolemic activity in Sprague-Dawley rat assessed as serum cholesterol level at 50 mg/kg/day, po administered via intubation measured on day 10 by Liebermann-Burchard reaction (reference value: 100 +/- 7%); format: functional
# [16] = tested on: Rattus norvegicus; test: Effect on food intake in rat at 10 mg/kg/day measured during first week (reference value: 19.1 +/- 1.7 gms); format: ADME, organism-based; settings: in vivo; procedure, shortened: as §1
# [17] = tested on: Rattus norvegicus; test: Effect on kidney weight in rat at 10 mg/kg/day administered for 16 days measured 24 hrs after last drug dosage relative to total body weight (reference value: 0.92 to 0.96%); format: ADME, organism-based; settings: in vivo
# [18] = tested on: Rattus norvegicus; test: Effect on brain weight in rat at 5 mg/kg/day administered for 16 days measured 24 hrs after last drug dosage relative to total body weight (reference value: 0.67 +/- 0.05%); format: ADME, organism-based; settings: in vivo
# [19] = tested on: Rattus norvegicus; test: Effect on vas deferens and epididymis weight in rat at 50 mg/kg/day administered for 16 days measured 24 hrs after last drug dosage relative to total body weight (reference value: 0.22 +/- 0.04%); format: ADME, organism-based; settings: in vivo
# [20] = tested on: Rattus norvegicus; test: Effect on body weight in rat at 5 mg/kg/day administered for 16 days measured on day 16 (reference value: 233 +/- 16 gms); format: ADME, organism-based; settings: in vivo, 384 h; procedure, shortened: as §2
# [21] = tested on: Rattus norvegicus; test: Effect on spleen weight in rat at 10 mg/kg/day administered for 16 days measured 24 hrs after last drug dosage relative to total body weight (reference value: 0.55 +/- 0.12%); format: ADME, organism-based; settings: in vivo
# [22] = tested on: Rattus norvegicus; test: Effect on kidney weight in rat at 5 mg/kg/day administered for 16 days measured 24 hrs after last drug dosage relative to total body weight (reference value: 0.92 +/- 0.04%); format: ADME, organism-based; settings: in vivo
# [23] = tested on: Rattus norvegicus; test: Hypocholesterolemic activity in Sprague-Dawley rat assessed as serum cholesterol level at 10 mg/kg/day, po administered via intubation measured on day 10 by Liebermann-Burchard reaction (reference value: 100%); format: functional
# [24] = tested on: Rattus norvegicus; test: Hypocholesterolemic activity in Sprague-Dawley rat assessed as serum cholesterol level at 1 mg/kg/day, po administered via intubation measured on day 16 by Liebermann-Burchard reaction (reference value: 100 +/- 8%); format: functional
# [25] = tested on: Rattus norvegicus; test: Effect on DNA content in rat liver at 10 mg/kg/day administered for 16 days (reference value: 100 +/- 25%); format: ADME, organism-based; settings: in vivo, 384 h
# [26] = tested on: Rattus norvegicus; test: Effect on brain weight in rat at 10 mg/kg/day administered for 16 days measured 24 hrs after last drug dosage relative to total body weight (reference value: 0.67 +/- 0.05%); format: ADME, organism-based; settings: in vivo
# [27] = tested on: Rattus norvegicus; test: Hypocholesterolemic activity in [14C]palmitic acid-treated rat assessed as decrease in 14C fatty acid incorporation into cholesterol ester fraction in liver at 10 mg/kg/day administered for 1 week by scintillation counting analysis; format: functional; design: scale not given: the % may be the effect or the level left
# [28] = tested on: Rattus norvegicus; test: Hypocholesterolemic activity in [14C]palmitic acid-treated rat assessed as decrease in 14C fatty acid incorporation into triglyceride fraction in liver at 10 mg/kg/day administered for 1 week by scintillation counting analysis; format: functional; design: scale not given: the % may be the effect or the level left
# [29] = tested on: Rattus norvegicus; test: Effect on food intake in rat at 50 mg/kg/day measured during first week (reference value: 19.1 +/- 1.7 gms); format: ADME, organism-based; settings: in vivo; procedure, shortened: as §1
# [30] = tested on: Rattus norvegicus; test: Effect on liver weight in rat at 10 mg/kg/day administered for 16 days measured 24 hrs after last drug dosage relative to total body weight (reference value: 4.22 to 4.54%); format: ADME, organism-based; settings: in vivo
smiles,measurement,setting,value
Cc1ccc(OCC(=O)COc2ccc(C)cc2)cc1,Activity,[1],1.03%
same,Activity,[2],28.6 g
same,Activity,[3],104%
same,Activity,[4],0.21%
same,Activity,[5],0.74%
same,Activity,[6],232 g
same,Activity,[7],0.11%
same,Activity,[8],16%
same,Activity,[9],74%
same,Activity,[10],1.13%
same,Activity,[11],0.15%
same,Activity,[12],29.2 g
same,Activity,[13],96.75%
same,Activity,[14],0.5%
same,Activity,[15],46%
same,Activity,[16],18.2 g
same,Activity,[17],0.93%
same,Activity,[18],0.73%
same,Activity,[19],0.25%
same,Activity,[20],241 g
same,Activity,[21],0.6%
same,Activity,[22],0.88%
same,Activity,[23],50%
same,Activity,[24],46%
same,Activity,[25],81%
same,Activity,[26],0.71%
same,Activity,[27],46%
same,Activity,[28],53%
same,Activity,[29],18.9 g
same,Activity,[30],4.65%
